# Assay results taken from paper PMC3895945 (Nuclear medicine and biology, 2013).
# Experiments:
# 9L glioma cells = assay: In vitro uptake studies in 9L cells; format: cell-based; conditions: for uptake in 9L cells: result in words; for uptake relative to that of FET: 9L glioma cells, 5-120 min incubation at 37 °C
# In short: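 9L gliosarcoma cells were grown in DMEM with 10 % FBS (37 °C, 5 % CO2) and plated at 2.0 × 10^5 cells/well 24 h ahead. Cells were washed with warm PBS containing Ca2+/Mg2+, then given radiolabeled test compound in PBS (~500,000 cpm/mL/well) at 37 °C for 5, 30, 60 or 120 min. They were washed with ice-cold PBS, lysed in 0.1N NaOH and gamma-counted. Uptake was normalised to protein (modified Lowry) as %uptake/100 μg protein, in triplicate.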
# 9L tumors [1] = assay: Dynamic small animal PET imaging in rats bearing 9L tumors; format: in vivo, Fisher rats; conditions: for maximum tumor-to-muscle ratio: PET region-of-interest analysis; for maximum tumor-to-muscle ratio / time to maximum tumor uptake: 9L tumors; for time to maximum tumor uptake / tumor uptake kinetics and retention: PET time-activity curves; for tumor uptake kinetics and retention: result in words
# 9L tumors [2] = assay: In vivo biodistribution in Fisher rats with 9L glioma tumors; design: species or system Fischer 344 rats; conditions: for Tissue distribution Tumor: 9L tumor; for tumor uptake kinetics and retention: biodistribution 30 to 60 min, result in words; for time to maximum uptake in the tumors: biodistribution, 9L tumors; for Tumor/Blood / Tumor/Brain / Tumor/Muscle: ratio
# In vitro metabolism [3] = format: in vitro ADME, human
# In short: (§1)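 Radiolabeled test compound (~3 MBq in 50 μL PBS) was added to 1.0 mL preheated blood or a PBS control at 37 °C. Rat blood was freshly drawn from anesthetized Fisher 344 rats into heparin (100 unit/mL); heparinized human blood had been stored at −70 °C. Aliquots taken at 5–120 min were deproteinized with 1 % picric acid and centrifuged. Supernatant was analysed by C-18 radio-HPLC. Percent intact compound versus time was fitted to first-order kinetics.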
# In vitro metabolism [4] = format: in vitro ADME, rat; conditions: for half-life: Fisher 344, rat, fresh heparinized rat whole blood
# In short: as §1
# [5] = In vivo metabolism studies of FET prodrugs in Fisher 344 rats; conditions: blood drawn 5 min after intravenous injection
# In short: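 Fisher 344 rats received ~37 MBq radiolabeled test compound intravenously. Blood was drawn from the heart 5 min post-injection. 50 μL aliquots were deproteinized with 1 % picric acid and centrifuged at 12,000g. Supernatant was run on C-18 HPLC (CH3CN/0.1 % formic acid), and fractions were gamma-counted. Parent and radio-metabolites were identified by retention time.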
# [6] = 30 min after intravenous injection
# [7] = 60 min after intravenous injection
# [8] = 30 min after intravenous injection, listed as FET-Ala([^18F]3)
smiles,measurement,setting,value
"N[C@@H](Cc1ccc(OCC[18F])cc1)C(=O)O [FET ([^18F]1), O-(2-[^18F]fluoroethyl)-L-tyrosine, reference compound]",uptake in 9L cells,9L glioma cells,high uptake
same,maximum tumor-to-muscle ratio,9L tumors [1],5
same,time to maximum tumor uptake,9L tumors [1],≤ 20 min
same,tumor uptake kinetics and retention,9L tumors [1],long retention
"O=C[C@H]([18F])[C@@H](O)[C@H](O)[C@H](O)CO [FDG, 2-[^18F]fluoro-2-deoxy-D-glucose, reference compound]",tumor uptake kinetics and retention,9L tumors [1],continuously increasing tumor uptake
"C[C@H](NC(=O)[C@@H](N)Cc1ccc(OCC[18F])cc1)C(=O)O [FET-Ala ([^18F]3), O-(2-[^18F]fluoroethyl)-L-tyrosyl-L-alanine]",Tissue distribution Tumor,9L tumors [2]; [6],1.18 ± 0.10 % ID/g
same,Tissue distribution Tumor,9L tumors [2]; [7],1.10 ± 0.29 % ID/g
same,Tissue distribution Blood,9L tumors [2]; [6],0.72 ± 0.03 % ID/g
same,Tissue distribution Bone,9L tumors [2]; [6],0.41 ± 0.03 % ID/g
same,Tissue distribution Brain,9L tumors [2]; [6],0.31 ± 0.01 % ID/g
same,Tissue distribution Heart,9L tumors [2]; [6],0.67 ± 0.03 % ID/g
same,Tissue distribution Kidney,9L tumors [2]; [6],0.58 ± 0.02 % ID/g
same,Tissue distribution Liver,9L tumors [2]; [6],0.66 ± 0.02 % ID/g
same,Tissue distribution Lung,9L tumors [2]; [6],0.62 ± 0.02 % ID/g
same,Tissue distribution Muscle,9L tumors [2]; [6],0.54 ± 0.01 % ID/g
same,Tissue distribution Pancreas,9L tumors [2]; [6],3.06 ± 0.38 % ID/g
same,Tissue distribution Skin,9L tumors [2]; [6],0.69 ± 0.20 % ID/g
same,Tissue distribution Spleen,9L tumors [2]; [6],0.74 ± 0.06 % ID/g
same,Tissue distribution Blood,9L tumors [2]; [7],0.72 ± 0.03 % ID/g
same,Tissue distribution Bone,9L tumors [2]; [7],0.46 ± 0.03 % ID/g
same,Tissue distribution Brain,9L tumors [2]; [7],0.38 ± 0.02 % ID/g
same,Tissue distribution Heart,9L tumors [2]; [7],0.66 ± 0.03 % ID/g
same,Tissue distribution Kidney,9L tumors [2]; [7],0.57 ± 0.02 % ID/g
same,Tissue distribution Liver,9L tumors [2]; [7],0.65 ± 0.02 % ID/g
same,Tissue distribution Lung,9L tumors [2]; [7],0.61 ± 0.03 % ID/g
same,Tissue distribution Muscle,9L tumors [2]; [7],0.60 ± 0.03 % ID/g
same,Tissue distribution Pancreas,9L tumors [2]; [7],3.52 ± 0.26 % ID/g
same,Tissue distribution Skin,9L tumors [2]; [7],0.73 ± 0.16 % ID/g
same,Tissue distribution Spleen,9L tumors [2]; [7],0.71 ± 0.03 % ID/g
same,tumor uptake kinetics and retention,9L tumors [2],long retention
same,time to maximum uptake in the tumors,9L tumors [2],≤ 30 min
same,Tumor/Blood,9L tumors [2]; [6],1.6
same,Tumor/Brain,9L tumors [2]; [6],3.8
same,Tumor/Muscle,9L tumors [2]; [6],2.2
same,Tumor/Blood,9L tumors [2]; [8],1.64 ± 0.15
same,Tumor/Brain,9L tumors [2]; [8],3.81 ± 0.35
same,Tumor/Muscle,9L tumors [2]; [8],2.18 ± 0.19
same,Tumor/Blood,9L tumors [2]; [7],1.53 ± 0.41
same,Tumor/Brain,9L tumors [2]; [7],2.89 ± 0.78
same,Tumor/Muscle,9L tumors [2]; [7],1.83 ± 0.49
same,half-life,"In vitro metabolism [3]; human, heparinized human whole blood",0.8 min
same,uptake in 9L cells,9L glioma cells,negligible uptake
same,uptake relative to that of FET,9L glioma cells,less than 1%
same,maximum tumor-to-muscle ratio,9L tumors [1],5
same,time to maximum tumor uptake,9L tumors [1],≤ 20 min
same,tumor uptake kinetics and retention,9L tumors [1],long retention
same,half-life,In vitro metabolism [4],5.8 min
same,metabolized to FET,[5],79%
"N[C@@H](Cc1ccc(OCC[18F])cc1)C(=O)NCC(=O)O [FET-Gly ([^18F]2), O-(2-[^18F]fluoroethyl)-L-tyrosyl-L-glycine]",Tissue distribution Tumor,9L tumors [2]; [6],0.81 ± 0.30 % ID/g
same,Tissue distribution Tumor,9L tumors [2]; [7],0.56 ± 0.33 % ID/g
same,Tissue distribution Blood,9L tumors [2]; [6],0.72 ± 0.02 % ID/g
same,Tissue distribution Bone,9L tumors [2]; [6],0.41 ± 0.01 % ID/g
same,Tissue distribution Brain,9L tumors [2]; [6],0.33 ± 0.02 % ID/g
same,Tissue distribution Heart,9L tumors [2]; [6],0.67 ± 0.03 % ID/g
same,Tissue distribution Kidney,9L tumors [2]; [6],0.57 ± 0.01 % ID/g
same,Tissue distribution Liver,9L tumors [2]; [6],0.67 ± 0.02 % ID/g
same,Tissue distribution Lung,9L tumors [2]; [6],0.59 ± 0.01 % ID/g
same,Tissue distribution Muscle,9L tumors [2]; [6],0.52 ± 0.04 % ID/g
same,Tissue distribution Pancreas,9L tumors [2]; [6],2.74 ± 0.39 % ID/g
same,Tissue distribution Skin,9L tumors [2]; [6],0.44 ± 0.03 % ID/g
same,Tissue distribution Spleen,9L tumors [2]; [6],0.76 ± 0.05 % ID/g
same,Tissue distribution Blood,9L tumors [2]; [7],0.74 ± 0.06 % ID/g
same,Tissue distribution Bone,9L tumors [2]; [7],0.45 ± 0.04 % ID/g
same,Tissue distribution Brain,9L tumors [2]; [7],0.47 ± 0.06 % ID/g
same,Tissue distribution Heart,9L tumors [2]; [7],0.68 ± 0.05 % ID/g
same,Tissue distribution Kidney,9L tumors [2]; [7],0.57 ± 0.05 % ID/g
same,Tissue distribution Liver,9L tumors [2]; [7],0.66 ± 0.05 % ID/g
same,Tissue distribution Lung,9L tumors [2]; [7],0.62 ± 0.06 % ID/g
same,Tissue distribution Muscle,9L tumors [2]; [7],0.67 ± 0.06 % ID/g
same,Tissue distribution Pancreas,9L tumors [2]; [7],2.92 ± 0.44 % ID/g
same,Tissue distribution Skin,9L tumors [2]; [7],0.46 ± 0.01 % ID/g
same,Tissue distribution Spleen,9L tumors [2]; [7],0.80 ± 0.12 % ID/g
same,washout from 9L tumors,9L tumors [2]; at 60 min (from 30 min),31%
same,time to maximum uptake in the tumors,9L tumors [2],≤ 30 min
same,Tumor/Blood,9L tumors [2]; [6],1.13 ± 0.42
same,Tumor/Brain,9L tumors [2]; [6],2.45 ± 0.92
same,Tumor/Muscle,9L tumors [2]; [6],1.56 ± 0.59
same,Tumor/Blood,9L tumors [2]; [7],0.76 ± 0.45
same,Tumor/Brain,9L tumors [2]; [7],1.19 ± 0.72
same,Tumor/Muscle,9L tumors [2]; [7],0.84 ± 0.50
same,t1/2 Human blood,"In vitro metabolism [3]; hydrolysis to FET in human blood at 37 °C, average of two experiments",22.7 min
same,uptake in 9L cells,9L glioma cells,negligible uptake
same,uptake relative to that of FET,9L glioma cells,less than 1%
same,maximum tumor-to-muscle ratio,9L tumors [1],5
same,time to maximum tumor uptake,9L tumors [1],≤ 20 min
same,tumor uptake kinetics and retention,9L tumors [1],washout
same,t1/2 Rat blood,"In vitro metabolism [4]; hydrolysis to FET in rat blood at 37 °C, average of two experiments",17.3 min
same,metabolized to FET,[5],72%
"CC(=O)N[C@@H](Cc1ccc(OCC[18F])cc1)C(=O)O [AcFET ([^18F]4), N-acetyl O-(2-[^18F]fluoroethyl)-L-tyrosine]",Tissue distribution Tumor,9L tumors [2]; [6],0.61 ± 0.13 % ID/g
same,Tissue distribution Tumor,9L tumors [2]; [7],0.85 ± 0.09 % ID/g
same,Tissue distribution Blood,9L tumors [2]; [6],0.69 ± 0.03 % ID/g
same,Tissue distribution Bone,9L tumors [2]; [6],0.32 ± 0.01 % ID/g
same,Tissue distribution Brain,9L tumors [2]; [6],0.26 ± 0.01 % ID/g
same,Tissue distribution Heart,9L tumors [2]; [6],0.60 ± 0.03 % ID/g
same,Tissue distribution Kidney,9L tumors [2]; [6],0.70 ± 0.07 % ID/g
same,Tissue distribution Liver,9L tumors [2]; [6],0.64 ± 0.01 % ID/g
same,Tissue distribution Lung,9L tumors [2]; [6],0.55 ± 0.04 % ID/g
same,Tissue distribution Muscle,9L tumors [2]; [6],0.45 ± 0.02 % ID/g
same,Tissue distribution Pancreas,9L tumors [2]; [6],2.54 ± 0.11 % ID/g
same,Tissue distribution Skin,9L tumors [2]; [6],0.48 ± 0.01 % ID/g
same,Tissue distribution Spleen,9L tumors [2]; [6],0.66 ± 0.02 % ID/g
same,Tissue distribution Blood,9L tumors [2]; [7],0.62 ± 0.01 % ID/g
same,Tissue distribution Bone,9L tumors [2]; [7],0.33 ± 0.01 % ID/g
same,Tissue distribution Brain,9L tumors [2]; [7],0.36 ± 0.03 % ID/g
same,Tissue distribution Heart,9L tumors [2]; [7],0.56 ± 0.02 % ID/g
same,Tissue distribution Kidney,9L tumors [2]; [7],0.57 ± 0.05 % ID/g
same,Tissue distribution Liver,9L tumors [2]; [7],0.56 ± 0.01 % ID/g
same,Tissue distribution Lung,9L tumors [2]; [7],0.51 ± 0.01 % ID/g
same,Tissue distribution Muscle,9L tumors [2]; [7],0.49 ± 0.01 % ID/g
same,Tissue distribution Pancreas,9L tumors [2]; [7],2.23 ± 0.51 % ID/g
same,Tissue distribution Skin,9L tumors [2]; [7],0.44 ± 0.01 % ID/g
same,Tissue distribution Spleen,9L tumors [2]; [7],0.65 ± 0.06 % ID/g
same,tumor uptake kinetics and retention,9L tumors [2],slower uptake kinetics
same,Tumor/Blood,9L tumors [2]; [6],0.88 ± 0.19
same,Tumor/Brain,9L tumors [2]; [6],2.35 ± 0.51
same,Tumor/Muscle,9L tumors [2]; [6],1.36 ± 0.30
same,Tumor/Blood,9L tumors [2]; [7],1.37 ± 0.15
same,Tumor/Brain,9L tumors [2]; [7],2.36 ± 0.32
same,Tumor/Muscle,9L tumors [2]; [7],1.73 ± 0.19
same,stability in human blood,"In vitro metabolism [3]; human blood, 37 °C",completely stable
same,uptake in 9L cells,9L glioma cells,negligible uptake
same,uptake relative to that of FET,9L glioma cells,less than 1%
same,maximum tumor-to-muscle ratio,9L tumors [1],< 5
same,time to maximum tumor uptake,9L tumors [1],60 min
same,tumor uptake kinetics and retention,9L tumors [1],slower kinetics
same,half-life,In vitro metabolism [4],77.5 min
same,metabolized to FET,[5],66%
